Measured values: ChEMBL document CHEMBL1208665, “Discovery of new 1,3,5-triazine scaffolds with potent activity against Mycobacterium tuberculosis H37Rv” (Eur J Med Chem, 2010)
Values after ≈ are worked out from the molar mass of the structure shown.

Key:
[1] = test system: Mycobacterium tuberculosis; assay: Antimycobacterial activity against Mycobacterium tuberculosis H37Rv […] after 4 weeks; assay type: functional
Summary of the method: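 Agar-slant dilution against H37Rv. Compounds from 1.0 mg/mL DMSO stock, two-fold serial dilutions, were incorporated into OADC-supplemented medium (2 mL/tube final) and solidified slanted. Inoculum spread on the surface, incubated 37 °C for 4 weeks. Drug-free tubes served as control. MIC is the lowest concentration giving complete growth inhibition relative to the inoculum used.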

[2] = test system: Vero; assay: (§1) Cytotoxicity against Vero cells after 24 hrs by MTS assay; assay type: cell-based; conditions: chlorocebus sabaeus, vero, 24 h
Summary of the method: (§2)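 VERO cells were seeded at 20,000/well in MEM + 10% FBS with antibiotics and left to adhere overnight at 37 °C, 5% CO₂. Compound dilutions were added in MEM + 10% FBS for 24 h, with DMSO as negative control and a known toxic compound as positive control. Read-out was MTS, 2 h, A490, with DMSO wells taken as 100% survival.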

[3] = Cytotoxicity against mouse BMDM after 48 hrs by MTS assay; assay type: cell-based; conditions: for Activity: bmdm, 48 h
Summary of the method: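 Mouse femur bone marrow was flushed with DMEM + 10% FBS, 15% L-929 conditioned supernatant and non-essential amino acids. Cells were plated at 10⁵/well, medium was changed every 3rd day, and cells were used at day 5. Compounds were added in antibiotic-free FBS-DMEM for 48 h at 37 °C, 5% CO₂. Read-out was MTS, 2 h, A490, with DMSO wells taken as 100% survival.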

[4] = as §1; assay type: cell-based; conditions: chlorocebus sabaeus, Vero cells; read-out: MIC; summary of the method: as §2

SMILES	MIC [1]	other results
CC(C)Nc1nc(NNC(=O)c2ccncc2)nc(N2CCc3ccccc3C2)n1	3.12 µg/mL (≈ 7.71 µM)	Activity [2]: Non-toxic; Activity [3]: Non-toxic
COc1cc(-c2cc(N3CCN(C)CC3)nc(N)n2)cc(OC)c1OC	> 12.5 µg/mL	–
CCCNC1COCCN1c1nc(N2CCc3ccccc3C2)nc(N2CCc3ccccc3C2)n1 (stereo not drawn)	> 12.5 µg/mL	–
COc1ccc(-c2cc(SC)nc(Nc3nc(NC(C)(C)C)nc(NC(C)(C)C)n3)n2)cc1OC	6.25 µg/mL (≈ 12.5 µM)	–
CC(C)Nc1nc(NC(C)C)nc(N2CCCc3ccccc32)n1	> 12.5 µg/mL	–
O=C(NNc1nc(N2CCCCC2)nc(N2CCCCC2)n1)c1ccncc1	6.25 µg/mL (≈ 16.3 µM)	–
CN1CCN(c2nc(N3CCCc4ccccc43)nc(N3CCCc4ccccc43)n2)CC1	> 12.5 µg/mL	–
CC(C)(C)Nc1nc(NNC(=O)c2ccncc2)nc(N2CCCCC2)n1	6.25 µg/mL (≈ 16.9 µM)	–
CC(C)Nc1nc(NNC(=O)c2ccncc2)nc(N2CCCCC2)n1	3.12 µg/mL (≈ 8.75 µM)	Activity [2]: Non-toxic; Activity [3]: Non-toxic
CCCCNc1nc(NNC(=O)c2ccncc2)nc(Nc2ccccc2)n1	6.25 µg/mL (≈ 16.5 µM)	–
CCCNc1nc(NCCC)nc(N2CCCCC2)n1	12.5 µg/mL (≈ 44.9 µM)	MCC at 24 h [4]: > 12.5 µg/mL; MCC at 48 h ([3]; BMDM (bone marrow-derived macrophages), read-out: MIC): > 12.5 µg/mL
O=C(NNc1nc(Nc2ccccc2)nc(N2CCCCC2)n1)c1ccncc1	> 12.5 µg/mL	–
NN(C(=O)c1ccncc1)c1nc(Nc2ccccc2)nc(N(N)C(=O)c2ccncc2)n1	> 12.5 µg/mL	–
CCCCNc1nc(NNC(=O)c2ccncc2)nc(N2CCCCC2)n1	3.12 µg/mL (≈ 8.42 µM)	Activity [2]: Non-toxic; Activity [3]: Non-toxic
COc1ccc(-c2cc(SC)nc(Nc3nc(N4CCOCC4)nc(N4CCOCC4)n3)n2)cc1OC	> 12.5 µg/mL	–
CCN(CC)CCNc1nc(NCCN(CC)CC)nc(Nc2nc(SC)cc(-c3ccc(OC)c(OC)c3)n2)n1	6.25 µg/mL (≈ 10.7 µM)	–
CN1CCN(c2nc(N3CCc4ccccc4C3)nc(N3CCc4ccccc4C3)n2)CC1	6.25 µg/mL (≈ 14.2 µM)	–
c1ccc2c(c1)CCN(c1nc(N3CCOCC3)nc(N3CCc4ccccc4C3)n1)C2	> 12.5 µg/mL	–
COc1ccc(-c2cc(SC)nc(Nc3nc(N4CCN(C)CC4)nc(N4CCN(C)CC4)n3)n2)cc1OC	> 12.5 µg/mL	–
O=C(NNc1nc(Nc2ccccc2)nc(N2CCOCC2)n1)c1ccncc1	1.56 µg/mL (≈ 3.98 µM)	Activity [2]: Non-toxic; Activity [3]: Non-toxic
O=C(NNc1nc(Nc2ccccc2)nc(NC2CCCCC2)n1)c1ccncc1	6.25 µg/mL (≈ 15.5 µM)	–
CCN(CC)CCNc1nc(NCCN(CC)CC)nc(N2CCCc3ccccc32)n1	> 12.5 µg/mL	–
CCNC1CN(c2nc(N3CCCCC3)nc(N3CCOC(NCC)C3)n2)CCO1 (stereo not drawn)	> 12.5 µg/mL	–
CC(C)Nc1nc(NNC(=O)c2ccncc2)nc(Nc2ccccc2)n1	6.25 µg/mL (≈ 17.2 µM)	–
CCCCNc1nc(NCCCC)nc(Nc2nc(SC)cc(-c3cc(OC)c(OC)c(OC)c3)n2)n1	> 12.5 µg/mL	–
CCN(CC)CCNc1nc(NCCN(CC)CC)nc(N2CCCCC2)n1	> 12.5 µg/mL	–

SMILES	MIC [1]	other results
CC(C)(C)Nc1nc(N2CCc3ccccc3C2)nc(N2CCc3ccccc3C2)n1	> 12.5 µg/mL	–
CCCNC1COCCN1c1nc(N2CCCc3ccccc32)nc(N2CCCc3ccccc32)n1 (stereo not drawn)	> 12.5 µg/mL	–
O=C(NNc1nc(Nc2ncccn2)nc(N2CCCCC2)n1)c1ccncc1	3.12 µg/mL (≈ 7.95 µM)	Activity [2]: Non-toxic; Activity [3]: Non-toxic
CC(C)(C)Nc1nc(NNC(=O)c2ccncc2)nc(Nc2ccccc2)n1	> 12.5 µg/mL	–
CCCCNc1nc(NNC(=O)c2ccncc2)nc(N2CCc3ccccc3C2)n1	3.12 µg/mL (≈ 7.46 µM)	Activity [2]: Non-toxic; Activity [3]: Non-toxic
COc1cc(-c2cc(N3CCOCC3)nc(N)n2)cc(OC)c1OC	> 12.5 µg/mL	–
COc1cc(-c2cc(SC)nc(Nc3nc(N4CCCCC4)nc(N4CCCCC4)n3)n2)cc(OC)c1OC	6.25 µg/mL (≈ 11.3 µM)	–
CCN(CC)CCNc1nc(N)nc(Nc2nc(SC)cc(-c3cc(OC)c(OC)c(OC)c3)n2)n1	> 12.5 µg/mL	–
CC(C)(C)Nc1nc(NC(C)(C)C)nc(N2CCCc3ccccc32)n1	> 12.5 µg/mL	–
CCN(CC)CCNc1nc(N2CCc3ccccc3C2)nc(N2CCc3ccccc3C2)n1	> 12.5 µg/mL	–
CCCNC1COCCN1c1cc(-c2cc(OC)c(OC)c(OC)c2)nc(N)n1 (stereo not drawn)	> 12.5 µg/mL	–
CCN(CC)CCNc1nc(N2CCCc3ccccc32)nc(N2CCCc3ccccc32)n1	> 12.5 µg/mL	–
c1ccc2c(c1)CCCN2c1nc(N2CCOCC2)nc(N2CCCc3ccccc32)n1	> 12.5 µg/mL	–
O=C(NNc1nc(N2CCc3ccccc3C2)nc(N2CCc3ccccc3C2)n1)c1ccncc1	3.12 µg/mL (≈ 6.52 µM)	Activity [2]: Non-toxic; Activity [3]: Toxic
CCCNc1nc(NCCC)nc(N2CCCc3ccccc32)n1	> 12.5 µg/mL	–
CCN1CCN(c2nc(Nc3nc(SC)cc(-c4cc(OC)c(OC)c(OC)c4)n3)nc(N3CCN(CC)CC3)n2)CC1	12.5 µg/mL (≈ 20.5 µM)	–
O=C(NNc1nc(N2CCCCC2)nc(N2CCc3ccccc3C2)n1)c1ccncc1	3.12 µg/mL (≈ 7.25 µM)	Activity [2]: Non-toxic; Activity [3]: Toxic
CC(C)(C)Nc1nc(N2CCCc3ccccc32)nc(N2CCCc3ccccc32)n1	> 12.5 µg/mL	–
CC(C)Nc1nc(NC(C)C)nc(N2CCCCC2)n1	12.5 µg/mL (≈ 44.9 µM)	–
CC(C)(C)Nc1nc(NC(C)(C)C)nc(N2CCCCC2)n1	> 12.5 µg/mL	–
COc1cc(-c2cc(N3CCCCC3)nc(N)n2)cc(OC)c1OC	> 12.5 µg/mL	–
CCCCNc1nc(NNC(=O)c2ccncc2)nc(N2CCCc3ccccc32)n1	6.25 µg/mL (≈ 14.9 µM)	–
CN(C)CCNc1nc(NCCN(C)C)nc(N2CCCCC2)n1	> 12.5 µg/mL	–
O=C(NNc1nc(Nc2ccccc2)nc(Nc2ccccc2)n1)c1ccncc1	> 12.5 µg/mL	–
COc1cc(-c2cc(SC)nc(Nc3nc(N4CCOCC4)nc(N4CCOCC4)n3)n2)cc(OC)c1OC	> 12.5 µg/mL	–
CCNC1CN(c2nc(Nc3nc(SC)cc(-c4ccc(OC)c(OC)c4)n3)nc(N3CCOC(NCC)C3)n2)CCO1 (stereo not drawn)	> 12.5 µg/mL	–

SMILES	MIC [1]	other results
CCN(CC)CCNc1cc(-c2cc(OC)c(OC)c(OC)c2)nc(N)n1	> 12.5 µg/mL	–
CCCCNc1cc(-c2cc(OC)c(OC)c(OC)c2)nc(N)n1	> 12.5 µg/mL	–
NNC(=O)c1ccncc1 [ISONIAZID]	0.025 µg/mL (≈ 0.182 µM)	Activity [2]: Non-toxic; Activity [3]: Non-toxic
CC(C)(C)Nc1nc(NNC(=O)c2ccncc2)nc(N2CCCc3ccccc32)n1	3.12 µg/mL (≈ 7.46 µM)	–
CCCNC1COCCN1c1nc(Nc2nc(SC)cc(-c3cc(OC)c(OC)c(OC)c3)n2)nc(N2CCOCC2NCCC)n1 (stereo not drawn)	12.5 µg/mL (≈ 18.6 µM)	–
COc1cc(-c2cc(SC)nc(Nc3nc(N4CCN(C)CC4)nc(N4CCN(C)CC4)n3)n2)cc(OC)c1OC	12.5 µg/mL (≈ 21.5 µM)	–
O=C(NNc1nc(N2CCOCC2)nc(N2CCCc3ccccc32)n1)c1ccncc1	3.12 µg/mL (≈ 7.21 µM)	Activity [2]: Non-toxic; Activity [3]: Non-toxic
CC(C)Nc1nc(NNC(=O)c2ccncc2)nc(N2CCCc3ccccc32)n1	3.12 µg/mL (≈ 7.71 µM)	Activity [2]: Non-toxic; Activity [3]: Non-toxic
COc1ccc(-c2cc(SC)nc(Nc3nc(NCCN(C)C)nc(NCCN(C)C)n3)n2)cc1OC	6.25 µg/mL (≈ 11.8 µM)	–
CCCNc1nc(NCCC)nc(Nc2nc(SC)cc(-c3ccc(OC)c(OC)c3)n2)n1	> 12.5 µg/mL	–
COc1cc(-c2cc(SC)nc(Nc3nc(NC(C)C)nc(NC(C)C)n3)n2)cc(OC)c1OC	3.12 µg/mL (≈ 6.23 µM)	Activity [2]: Toxic; Activity [3]: Toxic
COc1ccc(-c2cc(SC)nc(Nc3nc(NC(C)C)nc(NC(C)C)n3)n2)cc1OC	12.5 µg/mL (≈ 26.6 µM)	–
CCNc1nc(NCC)nc(N2CCCCC2)n1	> 12.5 µg/mL	–
CN(C)CCNc1nc(NCCN(C)C)nc(N2CCCc3ccccc32)n1	> 12.5 µg/mL	–
COc1ccc(-c2cc(SC)nc(Nc3nc(N4CCCCC4)nc(N4CCCCC4)n3)n2)cc1OC	> 12.5 µg/mL	–
CCNC1CN(c2cc(-c3cc(OC)c(OC)c(OC)c3)nc(N)n2)CCO1 (stereo not drawn)	> 12.5 µg/mL	–
CC(C)(C)Nc1nc(NNC(=O)c2ccncc2)nc(N2CCc3ccccc3C2)n1	3.12 µg/mL (≈ 7.46 µM)	Activity [2]: Non-toxic; Activity [3]: Toxic
CCNc1nc(NCC)nc(N2CCCc3ccccc32)n1	> 12.5 µg/mL	–
COc1cc(-c2cc(SC)nc(Nc3nc(NC(C)(C)C)nc(NC(C)(C)C)n3)n2)cc(OC)c1OC	3.12 µg/mL (≈ 5.9 µM)	Activity [2]: Non-toxic; Activity [3]: Toxic
CCCNc1nc(NCCC)nc(Nc2nc(SC)cc(-c3cc(OC)c(OC)c(OC)c3)n2)n1	> 12.5 µg/mL	–
CCN1CCN(c2nc(Nc3nc(SC)cc(-c4ccc(OC)c(OC)c4)n3)nc(N3CCN(CC)CC3)n2)CC1	12.5 µg/mL (≈ 21.5 µM)	–
CCNC1CN(c2nc(N3CCCc4ccccc43)nc(N3CCCc4ccccc43)n2)CCO1 (stereo not drawn)	> 12.5 µg/mL	–
CCNC1CN(c2nc(N3CCc4ccccc4C3)nc(N3CCc4ccccc4C3)n2)CCO1 (stereo not drawn)	3.12 µg/mL (≈ 6.62 µM)	Activity [2]: Non-toxic; Activity [3]: Toxic
CCCNC1COCCN1c1nc(Nc2nc(SC)cc(-c3ccc(OC)c(OC)c3)n2)nc(N2CCOCC2NCCC)n1 (stereo not drawn)	> 12.5 µg/mL	–
